Measured values as given in ChEMBL document CHEMBL2424551, “Synthesis, in vitro evaluation and molecular modelling of naphthalimide analogue as anticancer agents” (2013).

How the values were obtained:
Assay type in all cases: functional
[1] = Growth inhibition of human HCC2998 cells at 10 uM after 48 hrs by SRB assay; details: HCC 2998, 48 h, read-out: GI
Method in brief: (§1)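 Cells grown in RPMI 1640 with 5% FBS and 2 mM L-glutamine, plated at 5000–40,000 cells/well by doubling time and preincubated 24 h (37 °C, 5% CO2); a time-zero plate is TCA-fixed. Single dose added, then 48 h incubation. Fixed with cold TCA, stained with 0.4% SRB, dye solubilized in 10 mM Tris base, absorbance at 515 nm; percent growth vs time-zero and untreated control.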

HT-29 = assay: Growth inhibition of human HT-29 cells at 10 uM after 48 hrs by SRB assay; details: HT-29, 48 h, read-out: GI; method in brief: as §1
OVCAR-4 = assay: Growth inhibition of human OVCAR4 cells at 10 uM after 48 hrs by SRB assay; details: OVCAR-4, 48 h, read-out: GI; method in brief: as §1
COLO 205 = assay: Growth inhibition of human COLO205 cells at 10 uM after 48 hrs by SRB assay; details: COLO 205, 48 h, read-out: GI; method in brief: as §1
SF-539 = assay: Growth inhibition of human SF539 cells at 10 uM after 48 hrs by SRB assay; details: SF-539, 48 h, read-out: GI; method in brief: as §1
SF-268 = assay: Growth inhibition of human SF268 cells at 10 uM after 48 hrs by SRB assay; details: SF-268, 48 h, read-out: GI; method in brief: as §1
SK-MEL-28 = assay: Growth inhibition of human SK-MEL-28 cells at 10 uM after 48 hrs by SRB assay; details: SK-MEL-28, 48 h, read-out: GI; method in brief: as §1
M14 = assay: Growth inhibition of human M14 cells at 10 uM after 48 hrs by SRB assay; details: M14, 48 h, read-out: GI; method in brief: as §1
SNB-19 = assay: Growth inhibition of human SNB19 cells at 10 uM after 48 hrs by SRB assay; details: SNB-19, 48 h, read-out: GI
Method in brief: (§2)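 NCI 60-cell-line screen with a single 10 µM dose. Cells are grown in RPMI 1640 with 5% FBS and 2 mM L-glutamine, plated at 5000–40,000 cells/well according to doubling time, and preincubated 24 h at 37 °C, 5% CO2; time-zero plates are TCA-fixed at that point. Drug exposure is 48 h. Adherent cells are fixed with cold TCA, stained with 0.4% SRB in 1% acetic acid and read at 515 nm. Percent growth is calculated relative to time-zero and untreated controls and reported as GI%.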

UACC-257 = assay: Growth inhibition of human UACC257 cells at 10 uM after 48 hrs by SRB assay; details: UACC-257, 48 h, read-out: GI; method in brief: as §2
OVCAR-3 = assay: Growth inhibition of human OVCAR3 cells at 10 uM after 48 hrs by SRB assay; details: OVCAR-3, 48 h, read-out: GI; method in brief: as §1
SR = assay: Growth inhibition of human SR cells at 10 uM after 48 hrs by SRB assay; details: read-out: GI; method in brief: as §2
A549 = assay: Growth inhibition of human A549 cells at 10 uM after 48 hrs by SRB assay; details: A549, 48 h, read-out: GI; method in brief: as §1
MCF7 = assay: Growth inhibition of human MCF7 cells at 10 uM after 48 hrs by SRB assay; details: MCF7, 48 h, read-out: GI; method in brief: as §1
LOX IMVI = assay: Growth inhibition of human LOXIMVI cells at 10 uM after 48 hrs by SRB assay; details: read-out: GI; method in brief: as §1
IGROV-1 = assay: Growth inhibition of human IGROV1 cells at 10 uM after 48 hrs by SRB assay; details: IGROV-1, 48 h, read-out: GI; method in brief: as §1
Malme-3M = assay: Growth inhibition of human MALME-3M cells at 10 uM after 48 hrs by SRB assay; details: read-out: GI; method in brief: as §1
MOLT-4 = assay: Growth inhibition of human MOLT4 cells at 10 uM after 48 hrs by SRB assay; details: MOLT-4, 48 h, read-out: GI; method in brief: as §1
A498 = assay: Growth inhibition of human A498 cells at 10 uM after 48 hrs by SRB assay; details: A498, 48 h, read-out: GI; method in brief: as §1
SK-MEL-2 = assay: Growth inhibition of human SK-MEL-2 cells at 10 uM after 48 hrs by SRB assay; details: SK-MEL-2, 48 h, read-out: GI; method in brief: as §1
UO-31 = assay: Growth inhibition of human UO31 cells at 10 uM after 48 hrs by SRB assay; details: UO-31, 48 h, read-out: GI; method in brief: as §2
TK-10 = assay: Growth inhibition of human TK10 cells at 10 uM after 48 hrs by SRB assay; details: TK-10, 48 h, read-out: GI; method in brief: as §2
OVCAR-8 = assay: Growth inhibition of human OVCAR8 cells at 10 uM after 48 hrs by SRB assay; details: OVCAR-8, 48 h, read-out: GI; method in brief: as §1
RXF 393 = assay: Growth inhibition of human RXF393 cells at 10 uM after 48 hrs by SRB assay; details: RXF 393, 48 h, read-out: GI; method in brief: as §1
Hs-578T = assay: Growth inhibition of human Hs578T cells at 10 uM after 48 hrs by SRB assay; details: read-out: GI; method in brief: as §1
[2] = Growth inhibition of human EKVX cells at 10 uM after 48 hrs by SRB assay; details: read-out: GI; method in brief: as §1

O=c1c2cccc3c(Nc4ccc(Br)cn4)ccc(c32)c2nc3ccccc3n12
inhibition of growth at 10 µM [1]: 25.2% | inhibition of growth at 10 µM (HT-29): < 20% | inhibition of growth at 10 µM (OVCAR-4): 46.3% | inhibition of growth at 10 µM (COLO 205): < 20% | inhibition of growth at 10 µM (SF-539): < 20% | inhibition of growth at 10 µM (SF-268): < 20% | inhibition of growth at 10 µM (SK-MEL-28): 27.1% | inhibition of growth at 10 µM (M14): < 20% | inhibition of growth at 10 µM (SNB-19): < 20% | inhibition of growth at 10 µM (UACC-257): < 20% | inhibition of growth at 10 µM (OVCAR-3): < 20% | inhibition of growth at 10 µM (SR): 47.1% | inhibition of growth at 10 µM (A549): < 20% | inhibition of growth at 10 µM (MCF7): 95.8% | inhibition of growth at 10 µM (LOX IMVI): < 20% | inhibition of growth at 10 µM (IGROV-1): 51.1% | inhibition of growth at 10 µM (Malme-3M): < 20% | inhibition of growth at 10 µM (MOLT-4): < 20% | inhibition of growth at 10 µM (A498): < 20% | inhibition of growth at 10 µM (SK-MEL-2): < 20% | inhibition of growth at 10 µM (UO-31): 47.9% | inhibition of growth at 10 µM (TK-10): 21.9% | inhibition of growth at 10 µM (OVCAR-8): < 20% | inhibition of growth at 10 µM (RXF 393): < 20% | inhibition of growth at 10 µM (Hs-578T): < 20%

O=c1c2cccc3c(N4CCOCC4)ccc(c32)c2nc3ccccc3n12
inhibition of growth at 10 µM [1]: 26.8% | inhibition of growth at 10 µM (HT-29): < 20% | inhibition of growth at 10 µM (OVCAR-4): 30.1% | inhibition of growth at 10 µM (COLO 205): < 20% | inhibition of growth at 10 µM (SF-539): < 20% | inhibition of growth at 10 µM (SF-268): < 20% | inhibition of growth at 10 µM (SK-MEL-28): < 20% | inhibition of growth at 10 µM (M14): < 20% | inhibition of growth at 10 µM (SNB-19): < 20% | inhibition of growth at 10 µM (UACC-257): < 20% | inhibition of growth at 10 µM (OVCAR-3): < 20% | inhibition of growth at 10 µM (SR): < 20% | inhibition of growth at 10 µM (A549): < 20% | inhibition of growth at 10 µM (MCF7): 76% | inhibition of growth at 10 µM (LOX IMVI): < 20% | inhibition of growth at 10 µM (IGROV-1): 41.7% | inhibition of growth at 10 µM [2]: 61.7% | inhibition of growth at 10 µM (Malme-3M): < 20% | inhibition of growth at 10 µM (MOLT-4): < 20% | inhibition of growth at 10 µM (A498): < 20% | inhibition of growth at 10 µM (SK-MEL-2): < 20% | inhibition of growth at 10 µM (UO-31): 34.1% | inhibition of growth at 10 µM (TK-10): 28.2% | inhibition of growth at 10 µM (OVCAR-8): < 20% | inhibition of growth at 10 µM (RXF 393): < 20% | inhibition of growth at 10 µM (Hs-578T): 59.8%
